Measured values pooled from the literature.
Compare with care: the assays were run in different laboratories.
Cell line: MV4-11
Read-out: cell growth or viability

SMILES	test	conditions	measurement	result
O=C(O)c1ccc(CN2CCC(CN[C@@H]3C[C@H]3c3ccccc3)CC2)cc1	resazurin	96 h	EC50	39.6 nM
Cc1cc2c(cc1N1C(=O)c3cccc4c(CCCO)ccc(c34)C1=O)n(C)c(=O)n2C (racemic)	resazurin	–	GI50	2630 nM
c1cc(Nc2nccc(NC3CCCCC3)n2)cc(-c2ncco2)c1	ATP luminescence	72 h	EC50	511 nM
Cn1cc(-c2cc(N3CCCCS3(=O)=O)ccc2Oc2ccc(F)cc2F)c2c(F)c[nH]c2c1=O	CCK-8	72 h	GI50	3.5 nM
O=C(NC1CCC1)c1ccc2nc(-c3cccc(NS(=O)(=O)NCCN4CCCCC4)c3)cn2c1	ATP luminescence	72 h	IC50	4200 nM
NNCCc1ccccc1	resazurin	96 h	EC50	> 2000 nM
COc1cc(Nc2nccc(-c3cnn4nc(OC)ccc34)n2)cc(C(F)(F)F)c1	ATP luminescence	–	IC50	48 nM
c1cncc(Nc2nccc(NC3CCCCC3)n2)c1	ATP luminescence	72 h	EC50	> 7000 nM
CC[C@@H](C)[C@H](N)C(=O)N1Cc2ccccc2C1	ATP luminescence	24 h	IC50	1150 nM
C#CCN(C)Cc1ccccc1	resazurin	96 h	EC50	> 2000 nM
Nc1ncc(-c2cnn(C3CCNCC3)c2)cc1-c1nnc(CC2CC2)o1	trypan blue	72 h	IC50	157 nM
CC(C)Nc1ccnc(Nc2cccc(-c3ccccn3)c2)n1	ATP luminescence	72 h	EC50	4820 nM
CN1CCN(C(=O)[C@H](CCCN[C@@H]2C[C@H]2c2ccc(F)cc2)NC(=O)c2ccc(-n3ccnn3)cc2)CC1	resazurin	96 h	EC50	4.2 nM
c1cc(Nc2nccc(NC3CCCCC3)n2)cc(-c2cnccn2)c1	ATP luminescence	72 h	EC50	53 nM
CC(C)[C@H](N)C(=O)N1CCC[C@H]1B(O)O	ATP luminescence	5 days	IC50	130 nM
